# Results gathered from unrelated publications.
# Compare with care: the assays were run in different laboratories.
# Cell line: RAW264.7
SMILES,test,setting,measurement,result
C=C1CC[C@@H]2[C@](C)(CO)[C@H](O)CC[C@@]2(C)[C@@H]1C/C=C1/C(=O)OC[C@H]1O,"NO release, inhibitor, Griess","24 h, LPS-stimulated",IC50,48.6 µM
COc1ccc(C[C@H](N)C(=O)N[C@H]2[C@@H](O)[C@H](n3cnc4c(N(C)C)ncnc43)O[C@@H]2CO)cc1,"cell growth or viability, resazurin",72 h,IC50,1.54 µM
C[C@]12C=CC(=O)C=C1CC[C@@H]1[C@@H]2[C@@H](O)C[C@@]2(C)[C@H]1CC[C@]2(O)C(=O)CO,"NO release, inhibitor, Griess","24 h, LPS-stimulated",IC50,0.2 µg/mL
C[C@@H]1C[C@H]2[C@@H]3CCC4=CC(=O)C=C[C@]4(C)[C@@]3(F)[C@@H](O)C[C@]2(C)[C@@]1(O)C(=O)CO,"NO release, inhibitor, Griess",LPS-stimulated,IC50,13.1 µM
[H]/N=C(/NC)NCCC[C@H](N)C(=O)O,"NO release, inhibitor, Griess","250 µg/mL, 24 h, LPS-stimulated",inhibition,97.1%
[H]/N=C(/NC)NCCC[C@H](N)C(=O)O,"NO release, inhibitor, Griess",LPS-stimulated,IC50,21.8 µM
COc1ccc2c(c1)c(CC(=O)O)c(C)n2C(=O)c1ccc(Cl)cc1,"NO release, inhibitor, Griess","24 h, LPS-stimulated",IC50,26.5 µM
CCOc1ccc(Nc2c3c(nc4ccccc24)CCC3)cc1,"cell growth or viability, resazurin",72 h,IC50,38.4 µM
